# Compound activity as filed in PubChem BioAssay.
# PME-1 primary: PME-1 inhibitors via competitive probe labeling, primary screen, biochemical, fluorescence polarization, FP-Rh probe, HTS | Protein phosphatase methylesterase 1 (Homo sapiens), Q9Y570 | recombinant PME-1 | inhibition, % at 5.9 µM | actives 0.53% (n = 320,000) | AID 2130, 2009;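 active means inhibition above the campaign mean of all compounds plus 3 SD, cut at about 26% in these data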;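 further: competitive labeling of PME-1 active site by serine hydrolase directed probe; 0% = PME-1 with DMSO and 100% = wells lacking PME-1 enzyme; inhibitors block probe labeling so polarization falls and inhibition rises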
# Target sequence (Q9Y570 whole entry, looked up): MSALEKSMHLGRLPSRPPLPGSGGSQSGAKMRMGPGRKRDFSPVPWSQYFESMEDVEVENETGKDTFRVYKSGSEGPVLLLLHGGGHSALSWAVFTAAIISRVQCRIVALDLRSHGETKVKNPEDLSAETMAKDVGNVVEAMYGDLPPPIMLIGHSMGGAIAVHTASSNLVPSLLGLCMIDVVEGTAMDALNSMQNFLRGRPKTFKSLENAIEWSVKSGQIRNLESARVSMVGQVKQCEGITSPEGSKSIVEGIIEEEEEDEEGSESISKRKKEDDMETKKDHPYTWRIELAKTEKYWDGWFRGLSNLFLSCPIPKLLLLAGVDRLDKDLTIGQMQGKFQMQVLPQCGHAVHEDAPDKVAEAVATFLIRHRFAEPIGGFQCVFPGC
# GSTO1 counter: inhibitors of recombinant GSTO1, primary screen, counter-screen for RBBP9 inhibitor project, biochemical, fluorescence polarization; Glutathione S-transferase omega-1 (Homo sapiens), P78417; activity-based probe fluorescence polarization; inhibition, % at 5.96 µM; actives 1.1% (n = 300,000); AID 1974, 2009;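 active means inhibition above the campaign mean inhibition plus 3 SD, cut at about 35% in these data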;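 further: 0% = GSTO1-1 with DMSO and 100% = wells lacking GSTO1-1 enzyme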
# PRMT1 inh: PRMT1 methyltransferase inhibitors, primary screen, biochemical, fluorescence polarization. Protein arginine N-methyltransferase 1 (Homo sapiens), Q99873. recombinant PRMT1, activity-based probe fluorescence polarization. inhibition, % at 2.79 µM. actives 1.3% (n = 370,000);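 active means inhibition above about 21% made by adding two undisclosed values, limit read from the data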
# RBBP9 inhibitor: human RBBP9 inhibitors, primary screen, biochemical, fluorescence polarization, FP-Rh probe, HTS; inhibition, % at 7.94 µM; AID 1515, 2009; actives 0.2% (n = 220,000); Serine hydrolase RBBP9 (Homo sapiens), O75884; recombinant RBBP9;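 active means inhibition above the campaign mean of all tested compounds plus 3 SD, cut at about 14% in these data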;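 further: plate controls were DMSO wells with RBBP9 for no effect and wells lacking RBBP9 protein for full effect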
#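 system = RBBP9 protein | input = RBBP9 at 2.5 µM in dispensed solution, before mixing | measured by = fluorescence polarization (mP), excitation 525 nm, emission 598 nm | incubation = enzyme-compound preincubation 30 min, then probe labeling 45 min, 25 °C | buffer or medium = Tris-NaCl-Pluronic buffer, pH 8.0 | compound = single dose 7.94 µM | also added = FP-Rh probe, 375 nM dispensing solution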
# Fam108B counter: mouse Fam108B serine hydrolase inhibitors, primary screen, counter-screen for RBBP9 inhibitor project, biochemical, fluorescence polarization. recombinant Fam108B, FP-Rh probe fluorescence polarization. inhibition, % at 9.51 µM. actives 0.33% (n = 300,000);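 active means inhibition above the screen mean inhibition plus 3 SD, computed separately per campaign, cut at about 18% in these data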;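 further: inhibitors lower polarization as less probe binds the enzyme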
# PAD4 FP inh: human PAD4 inhibitors, primary screen, biochemical, fluorescence polarization, 1536-well format | Protein-arginine deiminase type-4 (Homo sapiens), Q9UM07 | recombinant PAD4, RCA probe fluorescence polarization | inhibition, % at 6.36 µM | actives 0.41% (n = 330,000) | AID 485272, 2010;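 active means percent inhibition above a cutoff equal to the mean of all tested compounds plus 3 SD, cut at about 15% in these data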;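 further: 0% = PAD4 with RCA probe and DMSO and 100% = probe without PAD4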
# PRMT1 inh conf: PRMT1 methyltransferase inhibitors, confirmation, biochemical, fluorescence polarization, triplicate; shares compounds with PRMT1 inh; recombinant His-PRMT1, activity-based probe fluorescence polarization; inhibition, % at 2.79 µM; actives 42% (n = 3,300);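 active means mean inhibition across replicates above the hit cutoff derived for the earlier primary screen, cut at about 22% in these data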
# Active calls of the source: *; · = not tested or not shown. Hits are enriched below; roughly 2.3% of the tested compounds scored in any of these assays.
SMILES,PME-1 primary,GSTO1 counter,PRMT1 inh,RBBP9 inhibitor,Fam108B counter,PAD4 FP inh,PRMT1 inh conf
O=C(NNc1nc(-c2ccccc2)cs1)c1cccs1,1,-5,51*,-6,0,-3,-2
CC1CCCCC1NC(=O)CCS(=O)(=O)c1ccc2c(c1)NC(=O)CS2 (stereo not drawn),2,0,0,·,-2,-2,·
c1ccc(-c2nc(-c3ccco3)cs2)nc1,-8,-4,51*,-4,5,-5,1
COc1ccc2nc3ccccc3[n+]([O-])c2c1,·,·,37*,·,·,·,27*
O=C(O)CCCN1C(=O)/C(=C\c2ccco2)SC1=S,·,·,28*,-7,·,·,17
COc1ccc(N2C(=O)CC(NC3CC3)C2=O)cc1 (stereo not drawn),5,5,32*,-7,1,-1,2
Cc1c(N(C)C)c(=O)n(-c2ccccc2)n1C,5,·,-2,·,·,-2,·
CC1CCCN(CCCNC(=O)c2cn(C)c3ccc(S(=O)(=O)N(C)C4CCCCC4)cc3c2=O)C1 (stereo not drawn),11,-5,-1,·,1,3,·
CC(=O)Nc1c(O)nc(SCC(=O)Nc2ccc(C(C)=O)cc2)[nH]c1=O,2,13,59*,-2,-1,9,19
CCOC(=O)C1=C(C)N=c2sc(=Cc3ccc(OCC(=O)O)cc3)c(=O)n2C1c1ccc(SC)cc1 (stereo not drawn),·,·,30*,·,·,·,2
O=C(O)c1ccccc1SC1CC(=O)N(c2ccc3c(c2)OCO3)C1=O (stereo not drawn),-5,9,56*,2,2,7,30*
S=c1[nH]nc(-c2cc(-c3ccco3)[nH]n2)n1-c1cccc2ccccc12,0,10,36*,-4,1,3,33*
Cc1cc(=O)[nH]c(SCn2nnc3ccccc3c2=O)n1,6,-1,31*,-6,-1,0,6
CCC(=O)OCCNc1cc(Sc2nccn2C)c2nonc2c1[N+](=O)[O-],0,-9,43*,-8,2,-2,65*
CCOC(=O)C1=C(C)N=c2s/c(=C/c3cccc(OCC(=O)O)c3)c(=O)n2C1c1ccc(F)cc1 (stereo not drawn),1,-9,41*,·,-2,0,0
N#Cc1ccsc1NC(=O)CSc1nncs1,·,·,26*,·,·,-3,24*
CN(CC(=O)Nc1ccc2c(c1)OCCO2)Cc1nc2ccccc2c(=O)[nH]1,4,·,2,·,·,0,·
COc1cc(NS(=O)(=O)c2ccc(NC(=O)CSC3=NCCS3)cc2)nc(OC)n1,1,-22,·,-7,-7,11,·
COc1ccc(CC(=O)NCCc2ccc(OC)c(OC)c2)cc1,2,4,-4,·,2,-1,·
O=C(OCc1cnc(Cl)s1)c1ccccc1Cl,-4,-3,2,-3,-5,-1,·
CCc1[nH]nc(C(=O)N2CCCC(Nc3ccc(C(C)C)cc3)C2)c1C (stereo not drawn),5,0,1,·,3,-4,·
O=c1c2[nH]c3ccccc3c2ncn1CCC1=CCCCC1,1,8,-1,-1,1,2,·
CCc1nnc(-n2nc(C)cc2-c2ccccc2)n1N,1,34,0,11,5,-4,·
O=C(O)c1ccccc1NS(=O)(=O)c1ccc(NN=Cc2ccc(F)cc2)c([N+](=O)[O-])c1,·,·,·,·,·,5,·
Cc1cc(C)c(S(=O)(=O)N2CCCOC2CNC(=O)C(=O)NCc2ccco2)c(C)c1 (stereo not drawn),0,4,-1,3,3,-6,·
CC(CNC(=O)[C@@H](Cc1ccccc1)NC(=O)CC[C@H]1O[C@@H](n2ccc(=O)[nH]c2=O)[C@H](O)[C@@H]1O)c1ccccc1 (stereo partly drawn),·,·,4,·,·,·,·
CC1(C)Cc2c(C#N)c(N)sc(=S)c2CO1,2,7,46*,-6,3,3,20
